Activity calls are given as the source filed them. The rule behind the calls is not given here.
Columns and labels:
[1] = Oral bioavailability in dog at 1 mg/kg; assay type: ADME, organism-based, Canis lupus familiaris; settings: in vivo
Summary of the method: (§1)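 Dog and rhesus monkey dosed 1 mg/kg po and 0.5 mg/kg iv. The iv vehicle was PEG200:12%HPCD:water (30:12:58 v/v/v); the po vehicle was Imwitor:Tween (1:1 w/w). Clearance was measured in plasma. Protein binding was measured in 100% serum.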

[2] = biological target: Cytochrome P450 3A4 (Homo sapiens, UniProt P08684); test: Inhibition of CYP3A4 (unknown origin); assay type: ADME
Cytochrome P450 3A4, sequence (P08684 whole entry): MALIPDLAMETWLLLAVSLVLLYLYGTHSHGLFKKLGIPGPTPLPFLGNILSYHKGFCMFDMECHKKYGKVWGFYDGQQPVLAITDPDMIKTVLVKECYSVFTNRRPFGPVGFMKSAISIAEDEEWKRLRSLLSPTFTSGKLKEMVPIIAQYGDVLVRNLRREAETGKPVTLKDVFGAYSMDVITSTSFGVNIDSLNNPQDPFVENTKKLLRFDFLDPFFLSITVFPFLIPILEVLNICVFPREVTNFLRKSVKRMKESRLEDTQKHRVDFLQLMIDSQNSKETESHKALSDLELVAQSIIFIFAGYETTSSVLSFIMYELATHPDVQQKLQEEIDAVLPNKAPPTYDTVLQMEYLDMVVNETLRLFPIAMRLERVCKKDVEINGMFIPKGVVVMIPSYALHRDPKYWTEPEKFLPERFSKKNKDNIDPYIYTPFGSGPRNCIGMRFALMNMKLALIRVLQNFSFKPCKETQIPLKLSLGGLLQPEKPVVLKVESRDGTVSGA

[3] = Volume of distribution at steady state in C57BL/6J mouse at 1 mg/kg, po or 0.5 mg/kg, iv; assay type: ADME, organism-based; settings: in vivo, read-out: Vdss
Summary of the method: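 C57BL/6J mice dosed 1 mg/kg po and 0.5 mg/kg iv, both in DMSO:PEG400:water (5:40:55, v/v/v).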

[4] = Plasma clearance in rhesus monkey at 1 mg/kg, po or 0.5 mg/kg, iv; assay type: ADME, organism-based, Macaca mulatta; summary of the method: as §1
[5] = Drug recovery in fasted bile-duct cannulated Sprague-Dawley rat urine at 5 mg/kg, po using [3H]-labeled compound measured after 48 hrs; assay type: ADME, organism-based; settings: in vivo
[6] = species: Rattus norvegicus; settings: Sprague-Dawley, dose 5-15 mg/kg
[7] = species: Rattus norvegicus; settings: Sprague-Dawley, dose 15.0 mg/kg

SMILES: COc1ccc(C(NC(=O)c2cnc(-c3cccnn3)nc2O)c2ccc(OC)cc2)cc1
- bioavailability [1]: 71%
- IC50 [2]: > 60 µM
- Vd [3]: 0.13 L/kg
- clearance [4]: 0.15 mL/min/kg
- Drug recovery [5]: 26%
- inhibition [6]: Active
- inhibition [7]: Active

From ChEMBL document CHEMBL4765235, “Discovery of N-[Bis(4-methoxyphenyl)methyl]-4-hydroxy-2-(pyridazin-3-yl)pyrimidine-5-carboxamide (MK-8617), an Orally Active Pan-Inhibitor of Hypoxia-Inducible Factor Prolyl Hydroxylase 1-3 (HIF PHD1-3) for the Treatment of Anemia” (J Med Chem, 2016)
